# Assay results as given in ChEMBL document CHEMBL3124932, “Design, synthesis and evaluation of genistein-O-alkylbenzylamines as potential multifunctional agents for the treatment of Alzheimer's disease” (Eur J Med Chem, 2014).
# Active and inactive are the calls of the source.
# Columns and labels:
# [1] = Antioxidant activity assessed as trolox equivalent of APPH-induced radical scavenging activity at 1 to 10 uM preincubated for 15 mins followed by AAPH challenge measured every minute for 90 minutes by ORAC fluorescence assay; format: functional
# Method in brief: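 ORAC-FL in phosphate buffer pH 7.4. Samples (1–10 µM) preincubated with fluorescein (150 nM final) 15 min at 37 °C, then AAPH (12 mM final) added. Fluorescence (ex 485/em 535 nm) read each minute for 90 min. Net AUC over blank converted to Trolox equivalents using a 1–8 µM Trolox curve. Duplicates, at least 3 independent assays.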
# [2] = target: Butyrylcholinesterase (Rattus norvegicus) (UniProt Q9JKC1); assay: Inhibition of rat serum BuChE using butyrylthiocholine iodide as substrate at 50 uM after 15 mins by Ellman's method
# Chain of Butyrylcholinesterase (Rattus norvegicus) (Q9JKC1 as listed by the source): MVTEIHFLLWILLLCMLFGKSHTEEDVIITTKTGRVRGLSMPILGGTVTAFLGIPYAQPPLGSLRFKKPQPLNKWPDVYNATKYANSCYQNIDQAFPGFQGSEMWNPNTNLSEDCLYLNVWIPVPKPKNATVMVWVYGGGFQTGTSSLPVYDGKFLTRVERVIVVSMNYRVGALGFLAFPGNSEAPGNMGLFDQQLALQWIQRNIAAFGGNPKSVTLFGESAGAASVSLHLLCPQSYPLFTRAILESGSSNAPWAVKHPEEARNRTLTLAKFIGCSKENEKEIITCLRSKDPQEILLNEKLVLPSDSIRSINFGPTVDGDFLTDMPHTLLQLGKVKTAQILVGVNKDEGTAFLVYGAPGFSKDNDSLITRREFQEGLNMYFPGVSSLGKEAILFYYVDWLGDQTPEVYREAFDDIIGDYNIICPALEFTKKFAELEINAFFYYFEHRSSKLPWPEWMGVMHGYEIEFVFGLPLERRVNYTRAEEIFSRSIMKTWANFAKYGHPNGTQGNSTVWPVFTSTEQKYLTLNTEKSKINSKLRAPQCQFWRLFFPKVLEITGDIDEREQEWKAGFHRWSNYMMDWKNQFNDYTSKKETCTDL
# Method in brief: (§1)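 Modified Ellman assay in phosphate buffer pH 7.4. Enzyme sources: AChE from 5% rat cortex homogenate, preincubated 5 min with iso-OMPA to block BuChE; BuChE from 25% rat serum. Substrates were acetylthiocholine or butyrylthiocholine iodide. Compounds incubated 15 min at 37 °C, then DTNB added; A405 read. IC50 derived; triplicate, 3 independent experiments; "no active" means under 5% inhibition at 50 µM.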
# Acetylcholinesterase [3] = target: T1, Acetylcholinesterase (Rattus norvegicus, UniProt P37136); assay: Inhibition of rat cortex homogenate AchE using acetylthiocholine iodide as substrate after 15 mins by Ellman's method
# T1 sequence (P37136 whole entry): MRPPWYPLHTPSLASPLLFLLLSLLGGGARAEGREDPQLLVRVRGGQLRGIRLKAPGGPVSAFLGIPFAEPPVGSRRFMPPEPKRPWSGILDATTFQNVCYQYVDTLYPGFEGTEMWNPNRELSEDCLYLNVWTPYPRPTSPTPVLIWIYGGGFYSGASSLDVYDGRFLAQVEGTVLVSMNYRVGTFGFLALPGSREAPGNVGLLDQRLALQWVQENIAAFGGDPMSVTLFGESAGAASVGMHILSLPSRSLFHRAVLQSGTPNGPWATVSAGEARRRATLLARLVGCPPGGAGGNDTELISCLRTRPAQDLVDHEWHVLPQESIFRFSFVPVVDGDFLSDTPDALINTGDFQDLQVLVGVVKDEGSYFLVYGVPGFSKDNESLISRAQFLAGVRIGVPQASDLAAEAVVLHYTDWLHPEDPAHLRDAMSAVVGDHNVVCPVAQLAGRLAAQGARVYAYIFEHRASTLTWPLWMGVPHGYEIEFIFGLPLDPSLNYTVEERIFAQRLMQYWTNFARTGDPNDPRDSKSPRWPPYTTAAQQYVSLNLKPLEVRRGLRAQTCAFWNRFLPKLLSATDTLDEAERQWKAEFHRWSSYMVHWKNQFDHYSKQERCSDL
# [4] = target: Amyloid-beta precursor protein (Homo sapiens) (UniProt P05067); assay: Inhibition of Cu2+-induced amyloid beta (1 to 42) (unknown origin) aggregation at 25 uM after 24 hrs by thioflavin T fluorescence method
# Chain of Amyloid-beta precursor protein (Homo sapiens) (P05067 whole entry): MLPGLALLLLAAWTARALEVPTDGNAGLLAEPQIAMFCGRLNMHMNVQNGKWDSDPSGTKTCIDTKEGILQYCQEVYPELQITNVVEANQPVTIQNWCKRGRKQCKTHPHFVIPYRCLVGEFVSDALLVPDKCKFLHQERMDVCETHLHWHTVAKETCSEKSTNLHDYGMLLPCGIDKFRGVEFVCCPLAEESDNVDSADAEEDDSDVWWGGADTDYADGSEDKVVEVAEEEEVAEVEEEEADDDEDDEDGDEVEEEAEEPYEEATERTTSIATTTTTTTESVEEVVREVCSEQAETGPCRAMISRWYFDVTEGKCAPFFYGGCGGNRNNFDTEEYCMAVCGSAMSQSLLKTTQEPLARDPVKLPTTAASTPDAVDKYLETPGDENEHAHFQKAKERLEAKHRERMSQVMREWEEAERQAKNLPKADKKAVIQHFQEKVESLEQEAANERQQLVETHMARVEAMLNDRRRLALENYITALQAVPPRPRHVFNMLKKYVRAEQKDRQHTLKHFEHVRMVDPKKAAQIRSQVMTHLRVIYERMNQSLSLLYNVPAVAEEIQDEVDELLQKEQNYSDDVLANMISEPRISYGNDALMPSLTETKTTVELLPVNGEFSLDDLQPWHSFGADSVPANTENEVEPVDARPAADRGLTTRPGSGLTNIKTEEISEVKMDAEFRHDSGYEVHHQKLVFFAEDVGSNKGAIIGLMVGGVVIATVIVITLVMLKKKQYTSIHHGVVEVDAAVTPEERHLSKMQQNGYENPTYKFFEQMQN
# Method in brief: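 Aβ1-42 (25 µM final, HFIP-pretreated) with an equimolar amount of Cu2+ (25 µM) in HEPES pH 6.6 with 150 mM NaCl. Incubated with or without compound (10–35 µM final) 24 h at 37 °C. ThT in glycine-NaOH pH 8.5 added, fluorescence ex 446/em 490 nm. DMSO 12.5% final. Percent inhibition relative to no-inhibitor wells; triplicate, mean of 3 independent experiments.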
# Acetylcholinesterase [5] = target: T2, Acetylcholinesterase (Homo sapiens, UniProt P22303); assay: Inhibition of human erythrocytes AchE using acetylthiocholine iodide as substrate at 50 uM after 15 mins by Ellman's method
# T2 sequence (P22303 whole entry): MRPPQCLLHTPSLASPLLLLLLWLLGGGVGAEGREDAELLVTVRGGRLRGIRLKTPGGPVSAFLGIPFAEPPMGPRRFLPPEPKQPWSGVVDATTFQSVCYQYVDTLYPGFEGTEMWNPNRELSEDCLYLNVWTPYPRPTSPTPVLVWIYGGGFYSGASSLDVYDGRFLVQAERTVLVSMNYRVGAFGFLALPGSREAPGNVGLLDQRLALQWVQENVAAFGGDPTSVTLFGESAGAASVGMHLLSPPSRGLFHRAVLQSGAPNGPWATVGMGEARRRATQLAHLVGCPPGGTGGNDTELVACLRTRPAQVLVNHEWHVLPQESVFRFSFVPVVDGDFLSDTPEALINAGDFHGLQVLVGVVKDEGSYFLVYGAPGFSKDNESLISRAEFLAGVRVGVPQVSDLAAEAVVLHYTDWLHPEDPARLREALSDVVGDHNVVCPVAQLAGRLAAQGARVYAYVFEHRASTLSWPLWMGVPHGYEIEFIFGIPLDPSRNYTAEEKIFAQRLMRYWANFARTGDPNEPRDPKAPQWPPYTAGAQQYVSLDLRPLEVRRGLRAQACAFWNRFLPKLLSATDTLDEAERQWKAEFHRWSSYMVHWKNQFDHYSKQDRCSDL
# Method in brief: (§2)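 Modified Ellman assay with purified eel or human erythrocyte AChE (0.05 U/mL final) in phosphate buffer pH 8.0. Compound and enzyme incubated 15 min at 37 °C with acetylthiocholine iodide, then DTNB added; absorbance read at 412 nm. IC50 is the concentration giving 50% inhibition. Assays in triplicate, 3 independent experiments; "no active" means under 5% inhibition at 50 µM.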
# [6] = target: Acetylcholinesterase (Electrophorus electricus) (UniProt O42275); assay: Inhibition of electric eel AchE using acetylthiocholine iodide as substrate at 50 uM after 15 mins by Ellman's method; method in brief: as §2
# Chain of Acetylcholinesterase (Electrophorus electricus) (O42275 24-633 limits assumed): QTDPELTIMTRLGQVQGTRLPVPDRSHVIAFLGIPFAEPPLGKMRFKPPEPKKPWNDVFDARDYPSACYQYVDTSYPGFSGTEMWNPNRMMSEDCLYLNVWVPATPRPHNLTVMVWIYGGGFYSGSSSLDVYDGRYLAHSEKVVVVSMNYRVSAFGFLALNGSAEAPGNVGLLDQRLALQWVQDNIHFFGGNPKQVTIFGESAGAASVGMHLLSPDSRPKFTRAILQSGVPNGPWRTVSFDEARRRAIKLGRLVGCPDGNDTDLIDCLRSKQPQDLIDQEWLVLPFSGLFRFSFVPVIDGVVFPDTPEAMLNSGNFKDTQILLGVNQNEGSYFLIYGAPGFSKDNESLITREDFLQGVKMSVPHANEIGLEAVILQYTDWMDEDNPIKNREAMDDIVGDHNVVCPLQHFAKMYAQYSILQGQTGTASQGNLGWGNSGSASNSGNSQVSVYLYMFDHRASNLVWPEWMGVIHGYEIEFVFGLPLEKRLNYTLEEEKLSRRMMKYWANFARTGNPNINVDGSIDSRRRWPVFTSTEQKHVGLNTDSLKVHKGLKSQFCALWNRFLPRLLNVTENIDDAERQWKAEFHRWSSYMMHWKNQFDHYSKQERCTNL
# [7] = target: T3, Acetylcholinesterase (Rattus norvegicus) (UniProt P37136); assay: Inhibition of rat cortex homogenate AchE using acetylthiocholine iodide as substrate at 50 uM after 15 mins by Ellman's method; method in brief: as §1
# T3 sequence (whole entry): T1 sequence (P37136 whole entry)
# Mus musculus [8] = assay: Cognition enhancing effect against scopolamine-induced memory deficit in po dosed Kunming mouse assessed as increase in latency time administered 1 hr before training followed by scopolamine challenge for 7 days measured after 24 hrs by step-down passive avoidance test; format: functional, organism-based
# Method in brief: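 Kunming mice, six weeks old, 18–22 g, either sex, n=10 per group. Oral dosing at 2, 6, 18 or 3, 9, 27 mg/kg in vegetable oil, 1 h before training; vehicle as negative control. Scopolamine (3 mg/kg i.p., in saline) given 30 min later. Behavioural testing after 7 days of treatment. Step-down training used a 0.5 mA, 2 s foot shock. Latency measured 24 h later, cut-off 300 s; mean ± SEM.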
# [9] = target: Amyloid-beta precursor protein (Homo sapiens) (UniProt P05067); assay: Induction of amyloid beta (1 to 42) (unknown origin) disaggregation assessed as reduction of Cu2+-induced amyloid beta fibril formation at 25 uM after 24 hrs by thioflavin T fluorescence method; parameters: scale not given: the % may be the effect or the level left
# Method in brief: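 Aβ1-42 (25 µM final, HFIP-pretreated) and Cu2+ (25 µM) in HEPES pH 6.6 with 150 mM NaCl, incubated 24 h at 37 °C. Test compound (25 µM final) then added for a further 24 h at 37 °C, wells sealed. Read by ThT in glycine-NaOH pH 8.5 (ex 446/em 490 nm). DMSO 12.5% final; triplicate.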
# [10] = target: Amyloid-beta precursor protein (Homo sapiens) (UniProt P05067); assay: Inhibition of self-induced amyloid beta (1 to 42) (unknown origin) aggregation at 25 uM after 24 hrs by thioflavin T fluorescence method
# Method in brief: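 HFIP-pretreated Aβ1-42 (25 µM final) incubated with compound (10–50 µM) in 50 mM phosphate pH 7.4 for 24 h at 37 °C, wells sealed. ThT in glycine-NaOH pH 8.5 added; fluorescence ex 446/em 490 nm. DMSO 12.5% final. Percent inhibition relative to peptide without inhibitor; triplicate, mean of 3 independent experiments.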
# Acetylcholinesterase [11] = target: T2, Acetylcholinesterase; assay: Inhibition of human erythrocytes AchE using acetylthiocholine iodide as substrate after 15 mins by Ellman's method
# Acetylcholinesterase [12] = target: Acetylcholinesterase (Electrophorus electricus, UniProt O42275); assay: Inhibition of electric eel AchE using acetylthiocholine iodide as substrate after 15 mins by Ellman's method
# Chain of Acetylcholinesterase (Electrophorus electricus, UniProt O42275) (O42275 whole entry): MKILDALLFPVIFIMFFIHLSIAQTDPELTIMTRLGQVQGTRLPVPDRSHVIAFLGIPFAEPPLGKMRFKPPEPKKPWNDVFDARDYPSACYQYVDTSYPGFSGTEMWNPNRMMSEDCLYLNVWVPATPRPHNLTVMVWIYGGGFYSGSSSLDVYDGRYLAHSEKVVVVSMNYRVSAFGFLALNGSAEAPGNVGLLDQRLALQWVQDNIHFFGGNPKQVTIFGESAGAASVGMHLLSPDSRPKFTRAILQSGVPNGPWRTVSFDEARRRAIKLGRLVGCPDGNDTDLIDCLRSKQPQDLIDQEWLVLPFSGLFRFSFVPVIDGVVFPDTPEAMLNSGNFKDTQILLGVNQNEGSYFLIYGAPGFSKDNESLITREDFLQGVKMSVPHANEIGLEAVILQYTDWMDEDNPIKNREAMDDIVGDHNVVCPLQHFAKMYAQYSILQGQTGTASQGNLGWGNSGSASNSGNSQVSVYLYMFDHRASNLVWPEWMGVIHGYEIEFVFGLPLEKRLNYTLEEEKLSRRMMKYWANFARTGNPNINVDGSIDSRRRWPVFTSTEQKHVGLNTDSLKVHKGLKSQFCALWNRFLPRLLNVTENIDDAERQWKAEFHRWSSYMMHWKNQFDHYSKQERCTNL
# Mus musculus [13] = assay: Cognition enhancing effect against scopolamine-induced memory deficit in Kunming mouse assessed as increase in latency time at 5 mg/kg, po administered 1 hr before training followed by scopolamine challenge for 7 days measured after 24 hrs by step-down passive avoidance test; format: functional, organism-based; parameters: dose 5 mg/kg
# Method in brief: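 Kunming mice (18–22 g, six weeks old, either sex), 10 per group. Drug in vegetable oil given orally 1 h before training, with scopolamine (3 mg/kg i.p., in 0.9% saline) 30 min later. Behavioural testing one day after 7 days of treatment. Training: 0.5 mA, 2 s foot shock on stepping down from a block. Step-down latency measured 24 h later, 300 s cut-off. Mean ± SEM.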
smiles,measurement,setting,value
CN(CCCOc1cc(O)c2c(=O)c(-c3ccc(O)cc3)coc2c1)Cc1ccccc1,Activity,[1],0.89
same,inhibition,[2],7.4%
same,IC50,Acetylcholinesterase [3],36.3 µM
CN(CCCCOc1ccc(-c2coc3cc(O)cc(O)c3c2=O)cc1)Cc1ccccc1,Activity,[1],0.32
same,inhibition,[2],10.8%
same,IC50,Acetylcholinesterase [3],3.79 µM
COc1cc(/C=C/C(=O)CC(=O)/C=C/c2ccc(O)c(OC)c2)ccc1O,inhibition,[4],64%
COc1ccccc1CN(C)CCCCOc1cc(O)c2c(=O)c(-c3ccc(O)cc3)coc2c1,Activity,[1],1.56
same,inhibition,[2],< 5%
same,IC50,Acetylcholinesterase [3],5.55 µM
CCN(CCCCOc1cc(O)c2c(=O)c(-c3ccc(O)cc3)coc2c1)Cc1ccccc1OC,Activity,[1],1.06
same,inhibition,[2],7.7%
same,IC50,Acetylcholinesterase [3],0.83 µM
CN(CCCCOc1cc(O)c2c(=O)c(-c3ccc(O)cc3)coc2c1)Cc1ccccc1,Activity,[1],1
same,inhibition,[2],8.9%
same,IC50,Acetylcholinesterase [3],54.5 µM
CCN(CCCOc1ccc(-c2coc3cc(O)cc(O)c3c2=O)cc1)Cc1ccccc1,Activity,[1],0.58
same,inhibition,[2],11.6%
same,IC50,Acetylcholinesterase [3],42.8 µM
COc1ccccc1CN(C)CCCCCCOc1cc(O)c2c(=O)c(-c3ccc(O)cc3)coc2c1,Activity,[1],2.7
same,inhibition,[2],< 5%
same,IC50,Acetylcholinesterase [3],3.19 µM
O=c1c(-c2ccc(O)cc2)coc2cc(O)cc(O)c12,Activity,[1],5
same,inhibition,[2],< 5%
same,inhibition,Acetylcholinesterase [5],< 5%
same,inhibition,[6],< 5%
same,inhibition,[7],< 5%
CCN(CCCCOc1ccc(-c2coc3cc(OCCCCN(CC)Cc4ccccc4)cc(O)c3c2=O)cc1)Cc1ccccc1,Activity,[1],0.26
same,inhibition,[2],10.3%
same,IC50,Acetylcholinesterase [3],0.9 µM
CCN(CCCCCCOc1cc(O)c2c(=O)c(-c3ccc(O)cc3)coc2c1)Cc1ccccc1,Activity,Mus musculus [8],Dose-dependent effect
same,Activity,[9],36.1%
same,inhibition,[4],72.1%
same,inhibition,[10],34.3%
same,Activity,[1],1.2
same,inhibition,[2],< 5%
same,IC50,Acetylcholinesterase [11],5.8 µM
same,IC50,Acetylcholinesterase [12],4.98 µM
same,IC50,Acetylcholinesterase [3],0.35 µM
COc1cc2c(cc1OC)C(=O)C(CC1CCN(Cc3ccccc3)CC1)C2 (configuration not stated),Activity,Mus musculus [13],Active
CCN(CCCCOc1ccc(-c2coc3cc(O)cc(O)c3c2=O)cc1)Cc1ccccc1,Activity,[1],0.6
same,inhibition,[2],< 5%
same,IC50,Acetylcholinesterase [3],12.8 µM
CCN(CCCCOc1ccc(-c2coc3cc(O)cc(O)c3c2=O)cc1)Cc1ccccc1OC,Activity,Mus musculus [8],Dose-dependent effect
same,Activity,[9],39.2%
same,inhibition,[4],71.9%
same,inhibition,[10],24.6%
same,Activity,[1],1.1
same,inhibition,[2],6.7%
same,IC50,Acetylcholinesterase [11],3.88 µM
same,IC50,Acetylcholinesterase [12],15.9 µM
same,IC50,Acetylcholinesterase [3],1.45 µM
COc1ccccc1CN(C)CCCCCCOc1ccc(-c2coc3cc(O)cc(O)c3c2=O)cc1,Activity,[1],0.4
same,inhibition,[2],< 5%
same,IC50,Acetylcholinesterase [3],5.62 µM
CCN(CCCOc1cc(O)c2c(=O)c(-c3ccc(O)cc3)coc2c1)Cc1ccccc1,Activity,[1],1.12
same,inhibition,[2],9.9%
same,IC50,Acetylcholinesterase [3],1.42 µM
CN(CCCCCCOc1cc(O)c2c(=O)c(-c3ccc(O)cc3)coc2c1)Cc1ccccc1,Activity,[1],0.65
same,inhibition,[2],< 5%
same,IC50,Acetylcholinesterase [3],4.24 µM
COc1ccccc1CN(C)CCCCOc1ccc(-c2coc3cc(O)cc(O)c3c2=O)cc1,Activity,[1],1.1
same,inhibition,[2],9.7%
same,IC50,Acetylcholinesterase [3],5.31 µM
CCN(CCCCCCOc1cc(O)c2c(=O)c(-c3ccc(O)cc3)coc2c1)Cc1ccccc1OC,Activity,[1],0.56
same,inhibition,[2],< 5%
same,IC50,Acetylcholinesterase [3],0.53 µM
CCN(CCCCCCOc1ccc(-c2coc3cc(O)cc(O)c3c2=O)cc1)Cc1ccccc1,Activity,[1],0.29
same,inhibition,[2],< 5%
same,IC50,Acetylcholinesterase [3],38.4 µM
CCN(CCCCOc1cc(O)c2c(=O)c(-c3ccc(O)cc3)coc2c1)Cc1ccccc1,Activity,[1],2.4
same,inhibition,[2],10.4%
same,IC50,Acetylcholinesterase [3],2.42 µM
CCN(CCCOc1ccc(-c2coc3cc(OCCCN(CC)Cc4ccccc4OC)cc(O)c3c2=O)cc1)Cc1ccccc1OC,Activity,[1],0.49
same,inhibition,[2],12.5%
same,IC50,Acetylcholinesterase [12],0.16 µM
same,IC50,Acetylcholinesterase [3],0.21 µM
CN(CCCCCCOc1ccc(-c2coc3cc(O)cc(O)c3c2=O)cc1)Cc1ccccc1,Activity,[1],0.3
same,inhibition,[2],7.7%
same,IC50,Acetylcholinesterase [3],3.54 µM
CN(CCCOc1ccc(-c2coc3cc(O)cc(O)c3c2=O)cc1)Cc1ccccc1,Activity,[1],0.46
same,inhibition,[2],< 5%
same,IC50,Acetylcholinesterase [3],49.3 µM
COc1ccccc1CN(C)CCCOc1ccc(-c2coc3cc(O)cc(O)c3c2=O)cc1,Activity,[1],0.62
same,inhibition,[2],< 5%
same,IC50,Acetylcholinesterase [3],37.4 µM
CCN(CCCCCCOc1ccc(-c2coc3cc(O)cc(O)c3c2=O)cc1)Cc1ccccc1OC,Activity,[1],0.38
same,inhibition,[2],< 5%
same,IC50,Acetylcholinesterase [3],1.69 µM
CCN(CCCCCCOc1ccc(-c2coc3cc(OCCCCCCN(CC)Cc4ccccc4OC)cc(O)c3c2=O)cc1)Cc1ccccc1OC,Activity,[1],0.13
same,inhibition,[2],11.6%
same,IC50,Acetylcholinesterase [12],3.79 µM
same,IC50,Acetylcholinesterase [3],0.51 µM
COc1ccccc1CN(C)CCCOc1cc(O)c2c(=O)c(-c3ccc(O)cc3)coc2c1,Activity,[1],1.05
same,inhibition,[2],< 5%
same,IC50,Acetylcholinesterase [3],13.5 µM
CCN(CCCOc1cc(O)c2c(=O)c(-c3ccc(O)cc3)coc2c1)Cc1ccccc1OC,Activity,[1],1.02
same,inhibition,[2],< 5%
same,IC50,Acetylcholinesterase [3],0.47 µM
CCN(CCCOc1ccc(-c2coc3cc(O)cc(O)c3c2=O)cc1)Cc1ccccc1OC,Activity,[1],0.64
same,inhibition,[2],17.6%
same,IC50,Acetylcholinesterase [3],16 µM
